By Ki is commonly meant a dissociation constant, usually derived from enzyme kinetics or from competition with a known ligand. Low values mean higher affinity, high ones lower affinity.

Results on ten molecules are retold here after ChEMBL document CHEMBL1144014, “Protein phosphatase inhibitory activity of tautomycin photoaffinity probes evaluated at femto-molar level” (Bioorg Med Chem, 2008).

The target of this test is Serine/threonine-protein phosphatase PP1-gamma catalytic subunit (Homo sapiens, UniProt P36873). Nature of the test: Inhibition of PP1gamma by firefly bioluminescence assay. The method in brief: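 Recombinant PP1c (E. coli-expressed), concentration set by titration, diluted to 40 nM in Tris–HCl (pH 8.43) with 0.15% BSA and 4.0 mM DTT (DTT omitted for disulfide-containing probes). Inhibitor diacid (0–40 µM stock dilutions; 0–10 µM in assay) premixed with enzyme. Luciferin phosphate (40 µM, 5 µL) is added. After 6 min, released luciferin is read on an immobilized-luciferase column with photon counting, in triplicate. Ki is fitted with a tight-binding model.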
Serine/threonine-protein phosphatase PP1-gamma catalytic subunit, sequence (P36873 whole entry): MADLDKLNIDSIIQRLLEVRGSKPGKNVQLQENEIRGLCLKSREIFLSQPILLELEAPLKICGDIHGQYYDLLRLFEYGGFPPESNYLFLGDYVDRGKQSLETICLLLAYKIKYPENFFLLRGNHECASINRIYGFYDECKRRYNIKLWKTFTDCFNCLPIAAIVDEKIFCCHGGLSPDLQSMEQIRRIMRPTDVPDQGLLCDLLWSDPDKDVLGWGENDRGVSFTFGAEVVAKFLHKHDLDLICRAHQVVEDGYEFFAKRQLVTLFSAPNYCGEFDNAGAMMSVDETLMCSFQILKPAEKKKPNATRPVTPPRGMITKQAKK
For `COc1cc(C2(C(F)(F)F)N=N2)ccc1C(=O)NCCNC(=O)CO/N=C(\C)[C@@H](C)CC[C@@H]1O[C@@]2(CC[C@H]1C)CC[C@H](C)[C@H]([C@H](C)CC[C@H](O)[C@H](C)C(=O)C[C@@H](O)[C@H](OC)[C@H](OC(=O)C[C@@H](O)/C(C(=O)O)=C(\C)C(=O)O)C(C)C)O2`, affinity was put at a Ki of 0.213 µM.
The molecule `CO[C@@H]([C@H](O)CC(=O)[C@@H](C)[C@@H](O)CC[C@@H](C)[C@@H]1O[C@]2(CC[C@@H](C)[C@H](CC[C@H](C)/C(C)=N\OCC(=O)Nc3cccc(C(=O)c4ccccc4)c3)O2)CC[C@@H]1C)[C@H](OC(=O)C[C@@H](O)/C(C(=O)O)=C(\C)C(=O)O)C(C)C` gave an inhibitory constant (Ki) of 0.0325 µM.
Take `CO[C@@H]([C@H](O)CC(=O)[C@@H](C)[C@@H](O)CC[C@@H](C)[C@@H]1O[C@]2(CC[C@@H](C)[C@H](CC[C@H](C)/C(C)=N\OCC(=O)NCCNC(=O)c3ccc(F)c(N=[N+]=[N-])c3)O2)CC[C@@H]1C)[C@H](OC(=O)C[C@@H](O)/C(C(=O)O)=C(\C)C(=O)O)C(C)C`: affinity was put at a Ki of 0.0084 µM.
With `COc1cc(C2(C(F)(F)F)N=N2)ccc1C(=O)NCCNC(=O)CO/N=C(/C)[C@@H](C)CC[C@@H]1O[C@@]2(CC[C@H]1C)CC[C@H](C)[C@H]([C@H](C)CC[C@H](O)[C@H](C)C(=O)C[C@@H](O)[C@H](OC)[C@H](OC(=O)C[C@@H](O)/C(C(=O)O)=C(\C)C(=O)O)C(C)C)O2`, the inhibitory constant (Ki) stood at 0.0497 µM.
On to `CO[C@@H]([C@H](O)CC(=O)[C@@H](C)[C@@H](O)CC[C@@H](C)[C@@H]1O[C@]2(CC[C@@H](C)[C@H](CC[C@H](C)/C(C)=N/OCC(=O)Nc3cccc(C(=O)c4ccccc4)c3)O2)CC[C@@H]1C)[C@H](OC(=O)C[C@@H](O)/C(C(=O)O)=C(\C)C(=O)O)C(C)C`, for which the Ki came to 0.008 µM.
In the case of `CO[C@@H]([C@H](O)CC(=O)[C@@H](C)[C@@H](O)CC[C@@H](C)[C@@H]1O[C@]2(CC[C@@H](C)[C@H](CC[C@H](C)/C(C)=N/OCC(=O)NCCSSCCNC(=O)c3ccc(F)c(N=[N+]=[N-])c3)O2)CC[C@@H]1C)[C@H](OC(=O)C[C@@H](O)/C(C(=O)O)=C(\C)C(=O)O)C(C)C`, the Ki stood at 0.0196 µM.
As for `CO[C@@H]([C@H](O)CC(=O)[C@@H](C)[C@@H](O)CC[C@@H](C)[C@@H]1O[C@]2(CC[C@@H](C)[C@H](CC[C@H](C)/C(C)=N/OCC(=O)NCCCNC(=O)c3ccc(F)c(N=[N+]=[N-])c3)O2)CC[C@@H]1C)[C@H](OC(=O)C[C@@H](O)/C(C(=O)O)=C(\C)C(=O)O)C(C)C`, the inhibitory constant (Ki) came out at 0.0034 µM.
`CO[C@@H]([C@H](O)CC(=O)[C@@H](C)[C@@H](O)CC[C@@H](C)[C@@H]1O[C@]2(CC[C@@H](C)[C@H](CC[C@H](C)/C(C)=N/OCC(=O)NCCNC(=O)c3ccc(F)c(N=[N+]=[N-])c3)O2)CC[C@@H]1C)[C@H](OC(=O)C[C@@H](O)/C(C(=O)O)=C(\C)C(=O)O)C(C)C` returned a Ki of 0.0173 µM.
Turning to `CO[C@@H]([C@H](O)CC(=O)[C@@H](C)[C@@H](O)CC[C@@H](C)[C@@H]1O[C@]2(CC[C@@H](C)[C@H](CC[C@H](C)/C(C)=N\OCC(=O)NCCSSCCNC(=O)c3ccc(F)c(N=[N+]=[N-])c3)O2)CC[C@@H]1C)[C@H](OC(=O)C[C@@H](O)/C(C(=O)O)=C(\C)C(=O)O)C(C)C`, the Ki amounted to 0.0239 µM.
Turning to `CO[C@@H]([C@H](O)CC(=O)[C@@H](C)[C@@H](O)CC[C@@H](C)[C@@H]1O[C@]2(CC[C@@H](C)[C@H](CC[C@H](C)C(C)=O)O2)CC[C@@H]1C)[C@H](OC(=O)C[C@@H](O)/C(C(=O)O)=C(\C)C(=O)O)C(C)C` [TAUTOMYCIN DIACID], the Ki is 0.0045 µM.
